In ChEMBL document CHEMBL1154776, “Probes for narcotic receptor mediated phenomena. 39. Enantiomeric N-substituted benzofuro[2,3-c]pyridin-6-ols: synthesis and topological relationship to oxide-bridged phenylmorphans” (J Med Chem, 2009):

What was measured:
[1] = biological target: Delta-type opioid receptor (Homo sapiens, UniProt P41143); test: Displacement of [3H]DADLE from human recombinant delta opioid receptor expressed in CHO cells; type: cell-based
Summary of the method: (§1)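 Stably transfected CHO cells (hDOR-CHO for [3H]DADLE, hKOR-CHO for [3H]U69,593) grown in DMEM with 10% FBS and G-418 (0.10-0.2 mg/mL) under 5% CO2 at 37 °C. Monolayers harvested and frozen at −80 °C before membrane use; n=3.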

[2] = biological target: T1, Mu-type opioid receptor (Homo sapiens, UniProt P35372); test: biochemical; type: cell-based, CHO
[3] = biological target: T1, Mu-type opioid receptor; test: Agonist activity at human recombinant mu opioid receptor expressed in CHO cells assessed as stimulation of [35S]GTPgammaS binding after 3 hrs by liquid scintillation counting relative to DAMGO; type: functional, cell-based
Summary of the method: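 Same [35S]GTPγS membrane assay in hMOR-CHO: 50 pM radioligand, 10 μM GDP, 3 h at 25 °C, GF/B filtration, scintillation counting.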

[4] = biological target: T1, Mu-type opioid receptor; test: Agonist activity at human recombinant mu opioid receptor expressed in CHO cells assessed as stimulation of [35S]GTPgammaS binding after 3 hrs by liquid scintillation counting; type: functional, cell-based
Summary of the method: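 hMOR-CHO membranes (50 μg protein) grown in DMEM/F-12 with 10% FBS and G-418. Incubated 3 h at 25 °C with 50 pM [35S]GTPγS in 50 mM Tris-HCl pH 7.4, 100 mM NaCl, 10 mM MgCl2, 1 mM EDTA, 1 mM DTT, 10 μM GDP and 0.1% BSA. Nonspecific binding defined with 40 μM GTPγS. Bound label separated on GF/B filters and scintillation counted; n=3.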

[5] = biological target: Kappa-type opioid receptor (Homo sapiens, UniProt P41145); test: Displacement of [3H]U69593 from human recombinant kappa opioid receptor expressed in CHO cells; type: cell-based; summary of the method: as §1
[6] = biological target: T1, Mu-type opioid receptor; settings: CHO

Chain of Delta-type opioid receptor (P41143 whole entry): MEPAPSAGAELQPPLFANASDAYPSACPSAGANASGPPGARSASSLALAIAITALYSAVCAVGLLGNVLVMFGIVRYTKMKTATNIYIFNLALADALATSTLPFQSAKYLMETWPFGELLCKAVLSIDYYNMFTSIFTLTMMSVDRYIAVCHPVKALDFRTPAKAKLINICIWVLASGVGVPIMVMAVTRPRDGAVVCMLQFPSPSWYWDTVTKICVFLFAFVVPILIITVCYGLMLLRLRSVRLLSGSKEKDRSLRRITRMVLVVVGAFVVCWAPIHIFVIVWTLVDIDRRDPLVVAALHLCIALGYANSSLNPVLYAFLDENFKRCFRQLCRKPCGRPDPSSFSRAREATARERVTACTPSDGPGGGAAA
Chain of Kappa-type opioid receptor (P41145 whole entry): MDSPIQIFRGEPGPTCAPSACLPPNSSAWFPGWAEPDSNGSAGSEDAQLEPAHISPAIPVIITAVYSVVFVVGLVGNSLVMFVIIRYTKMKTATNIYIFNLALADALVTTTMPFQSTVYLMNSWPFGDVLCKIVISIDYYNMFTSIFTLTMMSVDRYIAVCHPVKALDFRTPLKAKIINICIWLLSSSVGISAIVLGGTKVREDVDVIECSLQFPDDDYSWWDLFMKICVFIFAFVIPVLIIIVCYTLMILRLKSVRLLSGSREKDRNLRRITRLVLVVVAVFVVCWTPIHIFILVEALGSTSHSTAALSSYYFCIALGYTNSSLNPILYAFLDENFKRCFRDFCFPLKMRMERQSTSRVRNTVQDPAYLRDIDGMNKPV
T1 sequence (P35372 whole entry): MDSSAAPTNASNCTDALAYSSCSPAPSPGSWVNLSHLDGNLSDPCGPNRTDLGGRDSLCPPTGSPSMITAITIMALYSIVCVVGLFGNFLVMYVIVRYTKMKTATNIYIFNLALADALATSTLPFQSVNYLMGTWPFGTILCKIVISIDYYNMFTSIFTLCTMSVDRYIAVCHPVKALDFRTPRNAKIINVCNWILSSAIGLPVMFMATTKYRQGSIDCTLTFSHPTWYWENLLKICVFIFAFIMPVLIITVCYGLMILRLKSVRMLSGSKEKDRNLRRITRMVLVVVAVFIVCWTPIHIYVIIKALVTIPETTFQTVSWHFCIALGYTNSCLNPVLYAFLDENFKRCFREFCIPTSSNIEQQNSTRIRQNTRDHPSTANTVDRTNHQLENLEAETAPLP

Compound | Ki [1] | Ki [2] | Emax [3] | ED50 [4] | Ki [5] | Ke [6]
CC[C@]12CCN(C)C[C@H]1Oc1ccc(O)cc12 | 4270 nM | 1330 nM | 45% | 241 nM | – | –
CC[C@@]12CCN(C[C@H](O)c3ccccc3)C[C@@H]1Oc1ccc(O)cc12 | 807 nM | 80 nM | – | – | 1090 nM | –
CC[C@@]12CCN(C)C[C@@H]1Oc1ccc(O)cc12 | 1350 nM | 15.9 nM | – | – | 450 nM | –
CC[C@]12CCNC[C@H]1Oc1ccc(O)cc12 | – | 3500 nM | 97% | 150 nM | – | –
CC[C@]12CCN(C[C@H](O)c3ccccc3)C[C@H]1Oc1ccc(O)cc12 | 3100 nM | 1330 nM | 36% | – | 9500 nM | –
CC[C@@]12CCN(C[C@@H](O)c3ccccc3)C[C@@H]1Oc1ccc(O)cc12 | 443 nM | 9.3 nM | – | – | 413 nM | –
CC[C@]12CCN(C[C@@H](O)c3ccccc3)C[C@H]1Oc1ccc(O)cc12 | 2490 nM | 600 nM | 100% | – | – | –
CC[C@@]12CCNC[C@@H]1Oc1ccc(O)cc12 | – | 48 nM | – | – | – | 95 nM
CC[C@]12CCN(CCc3ccccc3)C[C@H]1Oc1ccc(O)cc12 | 2690 nM | 200 nM | 84% | 24 nM | 2320 nM | –
